This is an account of results in ChEMBL document CHEMBL4118180, “Design, synthesis and evaluation of photoactivatable derivatives of microtubule (MT)-active [1,2,4]triazolo[1,5-a]pyrimidines” (Bioorg Med Chem Lett, 2018).

Common to all, as to type: cell-based
Common to all, as to conditions: Homo sapiens

Assay [1] deals with HEK293. Briefly: Induction of microtubule stabilization in HEK293 cells assessed as increase in acetylated alpha tubulin levels at 1 uM after 4 hrs by ELISA relative to control. In outline: (§1)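 HEK-293 cells were exposed to the test compound at 1 or 10 μM for 4 h. Acetylated α-tubulin and total α-tubulin were then measured by ELISA in cell lysates. Levels are expressed relative to vehicle-treated control cells, as the average and SD of triplicate assays. Significance was tested by one-way ANOVA with Dunnett's post-hoc test. Changes in α-tubulin below 15% are treated as assay-to-assay variability.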
(ELISA stands for enzyme-linked immunosorbent assay.)

Assay [2] relates to HEK293. Briefly: Induction of microtubule stabilization in HEK293 cells assessed as increase in acetylated alpha tubulin levels at 10 uM after 4 hrs by ELISA relative to control. In outline:
as §1

For assay [3], the system named is HEK293. In words: Induction of microtubule disruption in HEK293 cells assessed as total alpha tubulin levels at 1 uM after 4 hrs by ELISA relative to control. The gist of the method: as §1
Assay [4] has as its system HEK293. In words: Induction of microtubule disruption in HEK293 cells assessed as total alpha tubulin levels at 10 uM after 4 hrs by ELISA relative to control. The gist of the method:
as §1

In assay [5] the test system is HEK293. In words: Induction of microtubule disruption in HEK293 cells assessed as total alpha tubulin levels after 4 hrs by ELISA relative to control. The gist of the method:
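Total α-tubulin was measured by ELISA in lysates of HEK-293 cells after 4 h incubation with the test compound. Levels are expressed relative to vehicle-treated control cells. Significance was assessed by one-way ANOVA with Dunnett's post-hoc analysis.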

Structures are written as SMILES. Active and inactive are the calls of the source. The rule behind the calls is not given here.

As to `CO[C@@H]1C[C@H]2CC[C@@H](C1)N2c1c(-c2c(F)cc(F)cc2F)c(Cl)nc2ncnn12`, the fold change (FC) with HEK293 [1] came to 3.65; in the assay on HEK293 [2] it was 7.43; in the assay on HEK293 [3], 1.12; in the assay with HEK293 [4] it was 1.38.

With `C[C@H](Nc1c(-c2c(F)cc(OCCCNC(=O)c3ccc(C4(C(F)(F)F)N=N4)cc3)cc2F)c(Cl)nc2ncnn12)C(F)(F)F`, the fold change (FC) in the assay on HEK293 [1] was 1.3; with HEK293 [2] it was 3.65; in the assay on HEK293 [3], 1.31; in the assay with HEK293 [4], 0.88.

For `CNCCCOc1cc(F)c(-c2c(Cl)nc3ncnn3c2N[C@@H](C)C(F)(F)F)c(F)c1`, the fold change (FC) in the assay with HEK293 [1] was determined as 7.07; in the assay with HEK293 [2] it was 0.1; in the assay with HEK293 [3], 0.51; in the assay on HEK293 [4], 0.14.

For `C[C@@H](Nc1c(-c2c(F)cc(OCCCN(C)C)cc2F)c(Cl)nc2ncnn12)C1(C)N=N1`, in the assay with HEK293 [5], the Activity entry is “Dose-dependent effect”. Besides, the fold change (FC) in the assay with HEK293 [1] is 21.7; with HEK293 [2], 0.93; in the assay with HEK293 [3], 0.73; in the assay with HEK293 [4] it was 1.01.

For the compound `[N-]=[N+]=Nc1c(-c2c(F)cc(F)cc2F)c(Cl)nc2ncnn12`, the result in the assay on HEK293 [1] and with HEK293 [2] was inactive.

With `C[C@H](Nc1c(-c2c(F)cc(F)cc2F)c(N=[N+]=[N-])nc2ncnn12)C(F)(F)F`, the result in the assay with HEK293 [1] and in the assay with HEK293 [2] was inactive.

For the compound `C[C@H](Nc1c(-c2c(F)cc(OCCCN(C)C)cc2F)c(Cl)nc2ncnn12)C(F)(F)F`, the fold change (FC) in the assay on HEK293 [1] was 5.83; in the assay with HEK293 [2] it was 0.3; in the assay with HEK293 [3] it was 0.29; in the assay with HEK293 [4] it was 0.14.

On to `C[C@H](Nc1c(-c2c(F)cc(F)cc2F)c(Cl)nc2ncnn12)C1(C)N=N1`, for which the fold change (FC) is 1.85 in the assay with HEK293 [2] and 0.94 with HEK293 [4].

For `C[C@H](Nc1c(-c2c(F)cc(OCCCN(C)C)cc2F)c(Cl)nc2ncnn12)C1(C)N=N1`, the fold change (FC) was found to be 6.7 with HEK293 [1], 0.28 in the assay on HEK293 [2], 0.69 with HEK293 [3] and 0.78 in the assay with HEK293 [4].

`C[C@@H](Nc1c(-c2c(F)cc(F)cc2F)c(Cl)nc2ncnn12)C1(C)N=N1`: the fold change (FC) worked out at 1.42 with HEK293 [1], 4.28 in the assay on HEK293 [2], 0.92 in the assay on HEK293 [3] and 0.89 in the assay with HEK293 [4].

As to `CC1(CNc2c(-c3c(F)cc(F)cc3F)c(Cl)nc3ncnn23)N=N1`, the fold change (FC) in the assay on HEK293 [1] amounted to 1.56; with HEK293 [2], 3.42; in the assay on HEK293 [3], 1.08; in the assay with HEK293 [4], 1.03.

In the case of `CN(C)CCCOc1cc(F)c(-c2c(Cl)nc3ncnn3c2NCC2(C)N=N2)c(F)c1`, the Activity result in the assay on HEK293 [5] is “Dose-dependent effect”. The fold change (FC) worked out at 10.5 in the assay on HEK293 [1], 0.29 in the assay with HEK293 [2], 0.36 in the assay on HEK293 [3] and 0.19 in the assay on HEK293 [4].
